# From PubChem BioAssay AID463111 (Johns Hopkins Ion Channel Center, 2010)
# The whole screen tested about 310,000 compounds, of which about 2,800 (0.9%) were called active. This is one part of a sample in which actives are shown more often than they occur.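 The calls were made as follows: active = B-score of the integrated calcium signal more than 4 SD below the library mean, with starting fluorescence not abnormally high; inactive = the rest.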
# Assay: enhancers of RGS4 function in calcium signaling – cell-based, HEK293 M3R inducible RGS4, calcium flux, primary screen (AID 463111);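 as to B-score: negative B-score means reduced calcium response which marks RGS4 activation or potentiation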
# Settings: HEK293 M3R/inducible RGS4, carbachol calcium flux Fluo4, at 10 µM; stronger effect = lower value
# Summary of the method: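 Material: M3R-expressing HEK293 line, RGS4 induced by doxycycline | Schedule: Overnight RGS4 induction, 30 min dye load 37 °C, 20 min compound RT | Measured by: Fluo4 fluorescence kinetic imaging of calcium | Read-out: Integrated calcium ratio converted to B score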
row,SMILES,B-score
1,COc1ccc(C2c3ccc(O)cc3Oc3ncn(CCCO)c(=N)c32)cc1OC (centres undefined),inactive
2,COc1ccc(/C=C/C(=O)c2ccc(NS(=O)(=O)c3ccc(C)cc3)cc2)cc1O,inactive
3,Cc1ccccc1C(=O)NC(=S)NC1CC1,inactive
4,CN(C)C(CNC(=O)c1ccc(S(=O)(=O)NCc2ccco2)cc1)c1ccccc1 (centres undefined),inactive
5,CC(C)C(=O)Nc1cccc(NC(=S)NC(=O)C(c2ccccc2)c2ccccc2)c1,inactive
6,COc1cc(SC#N)ccc1N=Cc1c(C)[nH]n(-c2ccc(C)cc2)c1=O,inactive
7,CC(C)CCn1c(CN(C)Cc2ccccc2)nc2c1c(=O)n(C)c(=O)n2C,inactive
8,Cc1cc(C)cc(OCC(=O)O/N=C(\N)Cc2ccc([N+](=O)[O-])cc2)c1,-7.82 (active)
9,Cc1ccc(OS(=O)(=O)c2ccc(-c3csc(C)n3)s2)c(C)c1,-9.64 (active)
10,CN(/C(=N/S(=O)(=O)c1cccs1)c1ccccc1)c1ccc(O)cc1,inactive
11,CC(C)[C@H](NC(=O)c1ccc(F)cc1)C(=O)OCC(=O)NC(=O)c1cccn1C,inactive
12,CN1C2CCC1CC(NC(=O)c1ccc([N+](=O)[O-])cc1)C2 (centres undefined),inactive
13,O=C(CN1C(=O)c2cccnc2Oc2ccc(Cl)cc21)NCCc1ccccc1,inactive
14,Cc1ccc(-c2nn(-c3ccccc3)cc2/C=C2\SC(=S)N(CCCCCC(=O)O)C2=O)o1,-7.93 (active)
15,COC(=O)c1cccc(N(CC(=O)NCC2CCCO2)C(=O)CCC(=O)Nc2cc(C)on2)c1 (centres undefined),inactive
16,CCOC(=O)c1c(-c2ccccc2)csc1NC(=S)NC(=O)c1ccccc1,inactive
17,Oc1ccccc1N1CCN(c2ncnc3sc(-c4ccccc4)cc23)CC1,-9.36 (active)
18,COc1cc(Cl)ccc1OCc1cc(C(=O)N2CC[C@@H]3CCCC[C@H]3C2)no1,inactive
19,COC(=O)c1ccccc1NC(=O)CSc1nnnn1C,inactive
20,CCc1c(C)sc(NC(=O)c2cccs2)c1C(N)=O,inactive
21,CN(C)c1ccc2c(=O)[nH][nH]c(=O)c2c1,inactive
22,O=C(NCc1ccccc1)C1CCCN(c2nc3ccsc3c(=O)s2)C1 (centres undefined),inactive

row,SMILES,B-score
1,COc1ccc(NC(=O)CCS(=O)(=O)c2cc3c(cc2Cl)NC(=O)CO3)cc1OC,inactive
2,Cn1c(=O)c2c(SCC(=O)NCC3CCCO3)nc(CC(C)(C)C)nc2n(C)c1=O (centres undefined),inactive
3,CCCOc1ccc(Cn2ccnc2)cc1[N+](=O)[O-],inactive
4,CC1(c2ccc3ccccc3c2)NC(=O)N(CC(N)=O)C1=O (centres undefined),inactive
5,COc1ccc(/C(C)=N\NC(=O)c2ccc(-c3ccccc3)cc2)c(F)c1,inactive
6,Cc1oc2c(F)c(F)c(F)c(F)c2c1S(=O)(=O)Nc1cccc(C(F)(F)F)c1,-9.29 (active)
7,CN(C)CCCN(C(=O)c1ccc(S(=O)(=O)N2CCCCCC2)cc1)c1nc2ccc(Br)cc2s1,inactive
8,Cc1ccc(Cl)c(OCC(=O)NN2CCN(C)CC2)c1,inactive
9,CC(=O)N1CCN(c2ccccc2NC(=S)NC(=O)c2cc3ccccc3o2)CC1,-6.98 (active)
10,O=C1c2ccccc2C(=O)N1c1cccc2ccccc12,inactive
11,COc1cccc(/C=N/Nc2cc(C)nc(-c3ccccc3O)n2)c1O,-11.4 (active)
12,O=C(c1cc2ccccc2o1)N1CCN(Cc2ccccc2)CC1,inactive
13,CCC(=O)c1ccc(N2CCN(C(=O)c3cc([N+](=O)[O-])ccc3F)CC2)c(F)c1,inactive
14,COc1cc(/C=C(\C#N)c2nc3c(s2)CC(C)CC3)ccc1O (centres undefined),inactive
15,CC1CCN(C(=O)COC(=O)c2cc(S(=O)(=O)N3CCOCC3)ccc2Cl)CC1,inactive
16,CN1CCN(c2ccc(S(=O)(=O)Nc3ccccc3)cc2[N+](=O)[O-])CC1,-8.35 (active)
17,Cn1c(N)c(C(=O)COC(=O)c2cnc(Cl)c(Cl)c2)c(=O)n(C)c1=O,inactive
18,CC(=O)Nc1cccc(Nc2nc(-c3cccs3)nc3ccccc23)c1,inactive
19,CCCCC(=O)NNC(=S)NC(=O)C(c1ccccc1)c1ccccc1,-9.53 (active)
20,C=CCN(C(=O)Cn1ncc2c1-c1cc(C)ccc1OC2)c1ccccc1,inactive
21,O=C(COC(=O)c1cnccn1)Nc1ccc(Cl)cc1C(F)(F)F,inactive
22,CC(C)NC(=O)C(=O)NCCCOC(C)C,inactive

row,SMILES,B-score
1,CCOc1ccc(N(C)Cc2cc(=O)oc3ccc(OC)cc23)cc1,inactive
2,CCCn1nnnc1NC(=O)COc1ccc(Cl)cc1C,inactive
3,O=C(NC(Cc1ccccc1)C(=O)N1CCCC(C(F)(F)F)C1)c1ccccc1 (centres undefined),inactive
4,CC(=O)C1C(c2ccc(Cl)cc2)c2c(n[nH]c2C)CC1(C)O (centres undefined),inactive
5,CC(C)N1C(=O)N(c2ccccc2)C(C)(O)CC1(C)C (centres undefined),inactive
6,CC(NCc1nc2ccccc2n1C)C12CC3CC(CC(C3)C1)C2 (centres undefined),inactive
7,Cc1cc(C)cc(NS(=O)(=O)c2ccc(Oc3ncc(C(F)(F)F)cc3Cl)cc2)c1,-8.23 (active)
8,COc1ccc(-c2cc(C(=O)N(C)CC(=O)Nc3ccccc3Cl)c3ccccc3n2)cc1OC,inactive
9,O=C(/C=C/c1ccc([N+](=O)[O-])o1)NNC(=O)c1ccc(F)cc1,inactive
10,CNC(=O)c1sc(NCc2ccccc2OC)nc1C,inactive
11,O=C(Oc1ccc(-c2nnco2)cc1)c1ccc(F)c(S(=O)(=O)N2CCOCC2)c1,-7.43 (active)
12,CC(C)c1nnc(NC(=O)COC(=O)/C=C/c2ccc([N+](=O)[O-])cc2)s1,inactive
13,CC(C)(C)NCCCOc1ccc(Cl)cc1C(C)(C)C,inactive
14,COc1ccc(N(CC(=O)Nc2cc(OC)ccc2OC)S(=O)(=O)c2c(C)noc2C)cc1,inactive
15,COc1cc(CN2CCCC(C(=O)c3ccc(SC)cc3)C2)cc(Cl)c1O (centres undefined),inactive
16,COc1ccccc1-c1cnn2c(N3CCOCC3)cc(C)nc12,inactive
17,CCC1CCc2c(sc(NC(C)=O)c2C#N)C1 (centres undefined),inactive
18,CC[n+]1c(C)n(-c2ccccc2)c2ccc(NC(C)=O)cc21,inactive
19,COc1ccccc1Oc1ccc(S(=O)(=O)Nc2cccnc2)cc1,inactive
20,CN1CCC(OC(=O)COc2ccc(Cl)cc2Cl)CC1,-7.11 (active)
